This is a sample that favours compounds with a hit; in the whole collection about 2.9% have one here.
CHO-K1 Ca antag: nonselective inhibitor or artifact in parental CHO-K1 cells. ATP-induced calcium, Fluo-8 fluorescence. inhibition, % at 3 µM. AID 602250. 0.6% of 360,000 active;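 active means inhibition above a per-plate cutoff, the plate's mean sample inhibition plus 3 SD, cut at about 24% in these data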
CHO-K1 Ca PAM: nonselective activator or artifact in parental CHO-K1 calcium assay; 0.02% of 360,000 active; activation, % at 3 µM; ATP EC20, Fluo-8 calcium fluorescence; 0% at ATP EC20, 100% at ATP max;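 active means activation above the run cutoff, the mean activation of all test compounds plus 3 SD, cut at about 40% in these data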;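 further: peak over basal fluorescence ratio in a 140 s read after ATP addition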
OX1R antag-1: blocks the human orexin 1 receptor; O43613; CHO/OX1R cells, Fluo-8 calcium fluorescence, orexin A; inhibition, % at 5 µM; 0.43% of 330,000 active; AID 434989;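 active means inhibition above its plate's threshold, mean inhibition of all tested compounds on the plate plus 3 SD, cut at about 37% in these data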
Target sequence (O43613 whole entry, looked up): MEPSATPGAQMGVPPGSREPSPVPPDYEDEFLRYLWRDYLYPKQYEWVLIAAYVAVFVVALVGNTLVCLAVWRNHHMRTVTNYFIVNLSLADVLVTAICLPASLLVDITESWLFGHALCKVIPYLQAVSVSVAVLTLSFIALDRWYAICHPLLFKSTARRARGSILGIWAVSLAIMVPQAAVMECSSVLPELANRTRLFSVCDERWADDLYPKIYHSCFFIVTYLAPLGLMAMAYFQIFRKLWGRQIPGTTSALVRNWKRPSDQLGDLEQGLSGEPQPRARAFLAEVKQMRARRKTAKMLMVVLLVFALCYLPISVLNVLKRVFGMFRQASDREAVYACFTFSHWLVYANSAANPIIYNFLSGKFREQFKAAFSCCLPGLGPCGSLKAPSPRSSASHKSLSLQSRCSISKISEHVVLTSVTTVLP
M1 ag parental: M1 agonist counterscreen hit in parental CHO-K1 cells | Fluo-8 calcium fluorescence; scaled to maximal ATP response, vehicle zero | activation, % at 3 µM | 0.48% of 360,000 active | AID 602248; in the data active means activation above about 15%;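 further: untransfected CHO-K1 host cells lacking M1 receptor as counterscreen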
OX1R antag-2: blocks the human orexin 1 receptor. O43613. OX1R-expressing cells, FRET antagonist read-out. inhibition, % at 6.6 µM. 1.8% of 330,000 active. AID 485270; in the data active means inhibition mostly above about 38%, no sharp cut-off; inactive means mostly below about 40%
CHO parental Ca: counter-screen: ATP calcium response change in parental CHO cells; parental CHO-K1, ATP-induced calcium, Fluo-8 fluorescence; inhibition, % at 5.6 µM; 0.63% of 330,000 active; AID 463079;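 active means inhibition above that plate's mean sample inhibition plus 3 SD, cut at about 26% in these data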
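Test system: parental CHO cells; detection: calcium-sensitive Fluo-8 fluorescence; evaluation: percent inhibition of calcium signal; also added: ATP as calcium-mobilizing challenge; repeats: one well per compound; control set: ATP-challenged DMSO wells low, unchallenged DMSO wells high; compound: single nominal dose of 5.6 µM per compound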
Hits are given with their value; - = inactive; . = no result given.

SMILES | CHO-K1 Ca antag | CHO-K1 Ca PAM | OX1R antag-1 | M1 ag parental | OX1R antag-2 | CHO parental Ca
COc1ccccc1N1CCN(C(=O)CN(c2ccccc2OC)S(=O)(=O)c2ccccc2)CC1 | - | - | - | - | - | -
Cc1ccc(S(=O)(=O)N2[C@@H](c3ccccc3)C(C(=O)O)=CC[C@H]2c2ccc(Cl)c(Cl)c2)cc1 | - | - | - | - | 55 | -
O=C(NC(c1ccccc1)c1ccccc1)C1CCCO1 (stereo unspecified) | - | - | - | 21 | - | -
O=C(c1ccco1)N1CCN(S(=O)(=O)c2ccc([N+](=O)[O-])cc2)CC1 | - | - | - | - | 63 | -
CSc1ccccc1C(=O)N1CCc2ccc(NC(=O)c3ccccn3)cc2C1 | 25 | - | . | - | . | .
CCOC(=O)C1=C[C@@H](C(C)(C)C)N(S(=O)(=O)c2ccc(C)cc2)[C@H]1c1ccccc1Cl | 24 | - | . | - | . | .
Cc1c(Cl)cccc1NC(=O)CNCc1ccccc1F | - | - | - | - | - | -
Cc1c(C(=O)O)cccc1-c1ccc(/C=C2\SC(=O)NC2=O)o1 | - | - | - | - | 55.6 | -
COC(=O)c1cccc(NC(=O)Nc2ccc(Cl)c(Cl)c2)c1 | - | - | 66.7 | 15.8 | 69.0 | -
COc1ccc(-c2nn(-c3ccccc3)cc2C(=O)NC(=S)N2CCOCC2)cc1OC | - | - | - | - | - | -
CCN(C(=O)CC(C)C)c1nnc(Cn2nnc3ccccc32)s1 | - | - | - | - | - | -
O=C(N/N=C/c1cccc([N+](=O)[O-])c1)c1cccc2cc[nH]c12 | - | - | - | - | - | -
Cc1nn(Cc2ccc(Cl)cc2)c(C)c1NC(=O)CSc1n[nH]c(C)c1[N+](=O)[O-] | - | - | - | - | - | -
COc1ccc(C2=NOC(C(=O)Nc3ccc4c(c3)OCO4)C2)cc1OC (stereo unspecified) | - | - | - | - | - | -
Cc1c(C(=O)NCc2cccc(C(F)(F)F)c2)sc(=O)n1Cc1ccccc1F | - | - | . | - | . | .
COc1ccc(CNS(=O)(=O)c2ccc3c(c2)N(C(C)=O)CC(C)S3)cc1 (stereo unspecified) | - | - | - | 16.6 | - | -
COc1ccc(CNc2cc(NCCCO)c([N+](=O)[O-])c3nonc23)cc1 | 24.9 | - | - | - | - | -
CC(C)(C)OC(=O)C[C@@H]1C/C=C\C[C@H](CC(=O)N(CCO)Cc2ccccc2)C(=O)NC[C@@H](c2ccccc2)OC1=O | - | - | - | - | 54 | -
COCCCn1c(=N)c(C(=O)NCc2ccc3c(c2)OCO3)cc2c(=O)n3ccccc3nc21 | - | - | - | - | 59.0 | -
COc1ccc(-c2csc(NC(=O)c3ccccc3NS(=O)(=O)c3ccc(C)cc3)n2)cc1 | - | - | - | - | 43 | -
CC(=O)Nc1ccc(N=c2cc([N+](=O)[O-])cc(Cl)n2O)cc1 | - | - | - | - | 65.9 | -
Nn1c(COc2cccc(Cl)c2)nc2ccccc2c1=O | - | - | - | 25 | - | -
CN(C)c1ccc(C(=O)c2ccc(N(C)C)c3ccccc23)cc1 | - | - | - | - | 55 | 70
O=C(NCc1ccco1)C1CCN(C(=O)c2cc3sccc3n2Cc2ccc(Cl)cc2)CC1 | - | - | 69 | - | - | 37
COC(=O)[C@H](Cc1ccccc1)[C@@H](C)OS(N)(=O)=O | - | - | - | - | - | -
SMILES | CHO-K1 Ca antag | CHO-K1 Ca PAM | OX1R antag-1 | M1 ag parental | OX1R antag-2 | CHO parental Ca
CN(C)S(=O)(=O)c1ccc2c(c1)/C(=C/c1cc3c([nH]1)CCCC3)C(=O)N2 | - | - | - | - | - | 36
O=C(Cn1nc(C(=O)O)c2ccccc2c1=O)Nc1cc(Cl)cc(Cl)c1 | - | - | - | - | 41 | -
Cc1ccccc1OCCSc1nc2ccccc2n1CCC(=O)O | - | - | - | - | 74 | -
O=[N+]([O-])c1c(NCCCO)cc(Sc2ccc(Cl)cc2)c2nonc12 | - | - | - | - | - | -
CCC(=O)NCC(c1ccco1)N1CCN(c2ccc(OC)cc2)CC1 (stereo unspecified) | - | - | - | 17.3 | - | -
Cc1ccc(C(=O)CCC(=O)OCC(=O)NNC(=O)c2ccc([N+](=O)[O-])cc2)cc1 | - | - | - | - | - | -
O=C(CSc1nnc(-c2cccs2)n1-c1ccccc1)N1CCCC1 | - | - | - | - | - | -
CCOc1cc(OCC)cc(C(=O)N2CCC[C@@H]2C(=O)N2CCC[C@@H]2C(=O)NCc2ccccc2Cl)c1 | - | - | . | 17 | . | .
CCCN1C(=O)/C(=C/c2ccc(OCC(=O)OCC)cc2)NC1=S | - | - | . | - | . | .
COc1ccc(NC(=O)C[C@H]2C(=O)N(C3CCCCC3)C[C@@H]2C)cc1 | - | - | . | - | . | .
Cc1ccc(S(=O)(=O)Cc2ccc(C(=O)N3CCN(c4cc(C)ccc4C)CC3)o2)cc1 | - | - | - | - | - | -
C#CCOCCOCCOCCNc1nc(N2CCN(C(=O)CCCCCCCCCCNC(=O)Cn3cc(CCCCCN)nn3)CC2)nc(N2CCN(C(=O)CCCCCCCCCCNC(=O)Cn3cc(C[C@@H](C)O)nn3)CC2)n1 | - | - | - | - | - | 41
COc1ccc(OC)c(NC(=O)CSc2nnc(C3CCCCC3)o2)c1 | - | - | - | - | - | -
Cc1ccc(-c2csc(NC(=O)c3c(C)noc3C)n2)s1 | - | - | - | - | - | -
Cc1ccsc1/C=N/NC(=O)c1nnn(-c2nonc2N)c1-c1ccc2c(c1)OCO2 | - | - | - | - | - | -
COc1ccc(C(=O)NC(CCSC)C(=O)NC2CC2)cc1 (stereo unspecified) | - | - | - | - | - | -
CN(CC(=O)Nc1ccc(F)cc1)C(=O)Cn1cnc2ccc(Cl)cc2c1=O | - | - | - | - | - | -
O=C(c1cccc(F)c1)N1CCCC(C(=O)N2CCCCCC2)C1 (stereo unspecified) | - | - | - | - | - | -
CN(c1ccccc1)S(=O)(=O)c1ccc(Cl)c(C(=O)Nc2ccncc2)c1 | - | - | - | 16 | - | -
Cc1ccc(C(C)NC(=O)/C(C#N)=C\c2c(C)[nH]c3ccccc23)cc1 (stereo unspecified) | - | - | - | - | - | 33
Nc1nc(COC(=O)C2CC(=O)N(Cc3ccccc3Cl)C2)nc(Nc2ccccc2)n1 (stereo unspecified) | - | - | - | - | - | -
COCCOc1ccc(C(F)(F)F)cc1NC(=O)c1ccc(F)cc1 | - | - | - | - | - | -
Cc1ccc(NC(=O)NCC2CC2(Cl)Cl)cc1 (stereo unspecified) | - | - | - | - | - | -
COc1cc(OC)cc(C(=O)NCCN2C(=O)S/C(=C\c3cccs3)C2=O)c1 | - | - | - | - | 35.1 | -
O=C(NCC1CCCCC1)c1ccc2sc([C@H]3C[C@H](O)[C@@H](CO)O3)nc2c1 | 35 | - | . | - | . | .
C[n+]1c2n(c3ccccc31)N=C(c1ccc(Cl)cc1)CS2 | - | - | - | - | - | -
COc1ccc(OC)c(CNC(=O)c2[nH]c(C(F)(F)F)nc2-c2ccccc2)c1 | - | - | . | - | . | .
CN(C)CCCNc1nc(-c2ccccc2)nc2ccccc12 | - | - | - | - | - | -
CC(=O)Nc1sc(C)c(C)c1C(=O)OCC(=O)Nc1ccccc1 | - | - | - | - | - | -
